# High-throughput results: PubChem, Broad Institute
# Wnt act: activates Wnt/beta-catenin signaling in a reporter cell assay | activator, plate reader | activation, % at 9.35 µM | 300,000 tested, 1.2% active | AID 743398; in the data active = activation above about 30%, passing the limit was not always enough; inconclusive = no clear call, values can overlap the other calls;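 note: 0% = neutral control wells and 100% = positive control wells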
# Vif imaging: blocks HIV Vif function; HEK293T cells, Vif self-association by quenched fluorescence, imaging, 24 h; inhibition, % at 7.49 µM; 340,000 tested, 0.35% active; AID 602346; in the data active = inhibition above about 50%, passing the limit was not always enough; inconclusive = no clear call, values can overlap the other calls; inactive = below about 31%
# esBAF inh: SWI/SNF esBAF complex inhibition; AID 602393; mouse ES cells, Bmi1-luciferase knock-in reporter, 24 h; 100% = twice the neutral-well signal; 350,000 tested, 2% active; reporter increase, % at 12.5 µM; in the data active = activation above about 40%; inconclusive = no clear call, values can overlap the other calls;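 note: 0% = median of the plate's neutral control wells and 100% = double that signal; a rise in the Bmi1 reporter signal indicates esBAF inhibition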
# XiGFP reactiv: reactivates the inactive X chromosome in mouse fibroblasts | XiGFP mouse fibroblasts, % GFP-positive cells imaging, 3 d; cells co-treated with 5-aza-dC sensitizer; scaled so ellipticine positive control = 100% | activation, % at 7.58 µM | 360,000 tested, 0.055% active | AID 743238;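 active = mean normalized replicate activation at least 10% and every replicate at or above 10%; inconclusive = only one of the two criteria met; inactive = mean below 10% and not all replicates reach 10%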;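 note: 0% = median of on-plate neutral control wells and 100% = ellipticine 6 µM median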
#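 Material: SV40-immortalized XiGFP fibroblast cells, line 68-5-11 | Buffer or medium: DMEM containing 5-aza-dC | Dosing: One concentration, pinned | Times: 3 d treatment, 15 min room-temperature fixation | Controls: Ellipticine 6 µM positive control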
# MITF act: increases MITF-driven TRPM1 promoter luciferase signal. SK-MEL-5 TRPM1-promoter luciferase, 24 h; % of positive control, neutral wells = 0. activation, % at 12.5 µM. 300,000 tested, 0.75% active;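 active = mean activation of at least 80% with every replicate also reaching 80%; inconclusive = mean reaches 80% but some replicate falls short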;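 note: 0% = neutral control wells and 100% = parthenolide positive control wells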
# Active calls of the source: *; ? = inconclusive; . = not tested or not shown. Sampled rows, rich in hits. Any-hit rate of the full collection: about 2.6%.
SMILES,Wnt act,Vif imaging,esBAF inh,XiGFP reactiv,MITF act
CCCc1cc(C(=O)Nc2cnn(Cc3ccc(F)cc3)c2)no1,20,-3,5,3,-8
Cc1ccc(C)c(Cn2nnc(C(=O)Nc3ccc4c(c3)OCCO4)c2N)c1,23,-7,64*,0,85*
Cc1cccc(-n2ncc3c(N(C)Cc4ccccc4)ncnc32)c1,?,-3,53*,0,79
CCCc1ccc2oc(C(=O)NCCc3nc(C(=O)OCC)cs3)c(C)c2c1,17,.,.,0,29
O=C(NC1CCCCC1)N1CC(=O)N2[C@H](CO)[C@H](c3ccc(/C=C/c4ccccc4)cc3)[C@H]2C1,.,.,.,0,.
c1ccc(CN=C2NN=C(c3ccccc3)CS2)cc1,8,-2,46*,0,73
CCCCNc1ccc2c3c(cccc13)C(=O)N(CCCC)C2=O,-6,.,.,123*,.
Cc1sc(NC(=S)NC(=O)c2cccs2)nc1-c1ccc(C(C)C)cc1,.,.,-3,.,-4
O=C(NCc1ccc(F)cc1)c1cc(C2CCCCN2C(=O)OCCF)on1 (configuration not stated),-2,67*,0,0,.
O=C1c2ccccc2NC(c2ccc(Br)o2)N1O (configuration not stated),44*,20,31,0,.
O=C(C1CCCC1)N1CC2(C1)[C@@H](c1ccccc1)[C@H](CO)N2C(=O)NC1CCCC1,.,.,.,0,.
S=C(Nc1ccc(Br)cc1)NC1CCCCC1,7,2,43*,0,30
CN(C)C(=O)C[C@H]1CC[C@@H](NC(=O)Nc2cccc(F)c2)[C@@H](CO)O1,.,.,1,0,.
Fc1cc(Br)ccc1COc1ccc(-c2nnco2)cc1,22,-1,55*,0,119*
Cc1ccc(-c2cnc3c(c2)C(=O)N([C@H](C)CO)C[C@@H](C)[C@@H](CN(C)C(=O)c2cccc(F)c2)O3)cc1,.,.,-2,0,.
O=C(Nc1ccc2c(c1)OCO2)c1ccc(Cl)s1,.,-2,0,.,59
O=C(CCNC(=O)c1ccc(Br)cc1)Nc1ccc(S(=O)(=O)N2CCOCC2)cc1,36*,-2,-8,0,3
CN1CCCN(C(=O)c2ccc(Br)s2)CC1,0,-6,0,0,4
COc1ccc(Nc2ncnc3ccccc23)cc1,18,-8,29,.,97*
O=C(NC(=S)Nc1ccc2c(c1)OCCO2)c1ccccc1,.,7,2,.,37
CCN(Cc1ccccc1)C(=O)COc1ccccc1,0,-3,-3,0,12
CCC(=O)C1CCCN(C(=O)c2ccc3nc(-c4cccc(OC)c4)oc3c2)C1 (configuration not stated),29,8,-4,0,40
C/C(=N\Nc1nc(C)cc(-c2ccccc2)n1)c1ccc(O)cc1,4,-5,20,0,.
C[C@H]1CN([C@@H](C)CO)C(=O)Cc2cc(NC(=O)CCN3CCOCC3)ccc2O[C@@H]1CN(C)Cc1ccccc1,.,.,2,-1,.
Cc1ccc(NC(=O)C2CCN(C(=O)[C@@H]3Cc4ccccc4CN3)CC2)cc1,7,-7,54*,0,37
SMILES,Wnt act,Vif imaging,esBAF inh,XiGFP reactiv,MITF act
COc1ccc(OCC(=O)N/N=C2\CCc3ccccc32)cc1,.,-7,10,.,14
CCOc1ccc(-c2c(=O)n(O)c3ccccc3[n+]2[O-])cc1,56*,4,?,0,54
C[C@@H]1CCCCO[C@@H](CN(C)C(=O)C2CCCCC2)[C@H](C)CN([C@@H](C)CO)C(=O)c2cc(NS(=O)(=O)c3ccc(F)cc3)ccc2O1,.,.,25,0,.
O=C(Nc1nc(COc2ccccc2)cs1)C1CCC1,46*,.,64*,.,45
NC(=O)c1ccccc1NC(=O)/C=C/c1cccc(Cl)c1,.,13,76*,.,.
Cc1cccc(C(=O)Nc2ccc(C(=O)/C=C/c3cccnc3)cc2)c1,.,0,42*,0,-26
C[C@@H]1CN([C@@H](C)CO)C(=O)c2cc(NC(=O)CCN3CCOCC3)ccc2O[C@H]1CN(C)C(=O)Nc1ccc2c(c1)OCO2,.,.,2,0,.
O=C(N/N=C/c1ccc([N+](=O)[O-])o1)c1sc2ccccc2c1Cl,32*,6,.,0,-77
CCc1ccc(N(C(=O)c2ccco2)C(C(=O)NC2CCCC2)c2ccncc2)cc1 (configuration not stated),8,.,42*,0,17
CN(C(=O)CSc1nc2ccccc2c(=O)n1-c1ccccc1F)C1CCS(=O)(=O)C1 (configuration not stated),4,62*,9,0,6
O=S(=O)(c1cccs1)N1CN(Cc2ccc(Cl)cc2)c2nc3ccccc3nc21,.,1,54*,.,3
C[C@H]1CN([C@@H](C)CO)C(=O)c2cc(-c3ccc(F)cc3)cnc2O[C@@H]1CN(C)Cc1cncnc1,.,.,-9,-1,.
